High-throughput results deposited in PubChem BioAssay by several laboratories.
GRIN3A LBD mod: modulators (binders) of human NR3A ligand-binding domain. Tm shift relative to glycine control, % at 25 µM. AID 1259313. NR3A LBD differential scanning fluorimetry, Tm shift; 0% = protein alone, 100% = glycine-bound protein. actives 2.5% (n = 340,000);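 active = melting temperature shift of at least 10% of the positive control shift, at one fixed dose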
NS3 helicase inh: blocks Hepatitis C virus NS3 helicase unwinding; NS3 helicase DNA unwinding, Cy5 molecular beacon fluorescence; actives 0.56% (n = 290,000); inhibition, % at 10.9 µM;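 active = inhibition above the mean of all tested compounds plus 3 SD, set per campaign, cut at about 35% in these data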;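 also: 0% = DMSO wells and 100% = thioflavine S control wells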
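assay system = NS3 helicase fragment of HCV | buffer or medium = MOPS pH 6.5, MgCl2, DTT, Tween20, BSA | timing = 60 min unwinding reaction at 25 °C after ATP addition | signal = Cy5 beacon fluorescence read at start and 1 h | read-out basis = % inhibition of unwinding | control set = low DMSO, high thioflavine S at 110 µM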
ZTA DNA inh: blocks Epstein-Barr virus ZTA, an EBNA-1 counter-screen; inhibition, % at 11 µM; AID 2234; P03206; actives 0.15% (n = 320,000); ZTA-DNA binding, fluorescence polarization; in the data active = inhibition above about 33%
Target sequence (P03206 whole entry, looked up): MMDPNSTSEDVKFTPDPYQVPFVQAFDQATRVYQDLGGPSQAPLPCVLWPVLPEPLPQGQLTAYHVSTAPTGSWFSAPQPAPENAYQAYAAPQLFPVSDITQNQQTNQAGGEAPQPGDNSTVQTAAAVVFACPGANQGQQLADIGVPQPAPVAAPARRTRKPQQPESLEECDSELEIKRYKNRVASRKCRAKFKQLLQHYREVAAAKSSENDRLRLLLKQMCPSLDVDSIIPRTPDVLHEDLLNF
FGF22 binding: FGF22 (human) thermal shift binding | recombinant FGF22 thermal shift, SYPRO orange fluorescence; percent of sucrose octasulfate shift, DMSO zero | activity (Tm shift, normalised), % at 9.99 µM | AID 651658 | actives 1.5% (n = 340,000);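 active = mean Tm shift, scaled 0 neutral to 100 positive control, at about 1.3% or above, every replicate too, limit read from the data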
Target sequence (Q9HCT0 whole entry, looked up): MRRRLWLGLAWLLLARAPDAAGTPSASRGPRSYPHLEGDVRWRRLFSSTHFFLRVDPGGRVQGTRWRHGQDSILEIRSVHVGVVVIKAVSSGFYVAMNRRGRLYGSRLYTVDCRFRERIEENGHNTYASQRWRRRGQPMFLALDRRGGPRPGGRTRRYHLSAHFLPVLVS
FID counter: displaces DNA intercalator in HCV helicase counter-screen; DNA fluorescent intercalator displacement, fluorescence; inhibition, % at 7.9 µM; AID 1845; actives 0.17% (n = 290,000); in the data active = inhibition above about 37%;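 also: 0% = vehicle and 100% = reference compound; higher means more ethidium bromide displaced from hairpin DNA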
EBNA-1 inhibitor: blocks EBNA-1 binding to DNA; EBNA-1 DNA binding, fluorescence polarization; AID 1950; inhibition, % at 14.8 µM; actives 0.34% (n = 300,000); in the data active = inhibition above about 28%
Numbers without * were called inactive; nt = not tested or not shown. Rows were chosen to be rich in hits. Some 3.6% of all compounds tested hit in one or more screens of this group.

SMILES | GRIN3A LBD mod | NS3 helicase inh | ZTA DNA inh | FGF22 binding | FID counter | EBNA-1 inhibitor
COc1ccccc1CC(=O)Nc1ccc(NC(=O)c2cccs2)cc1 | -12 | 5 | -11 | 0 | -5 | 20
Cc1noc(C)c1S(=O)(=O)Nc1cccc2c1O[C@H](CN(C)Cc1ccncc1)[C@H](C)CN([C@H](C)CO)C2=O | nt | nt | nt | 0 | nt | nt
O=C(Nc1cccc(Cl)c1)O/N=C\c1ccncc1 | -1 | 0 | -4 | 0 | 2 | 5
CCCC(=O)NC(=S)Nc1cccc(C(C)=O)c1 | 2 | 8 | -3 | nt | -3 | 0
CSc1nc2ccc(NS(=O)(=O)c3cccc(Cl)c3Cl)cc2s1 | 16* | -7 | -1 | 0 | -7 | -2
CC(C)NC(=O)Nc1ccc2c(c1)C(=O)N([C@H](C)CO)C[C@H](C)[C@@H](CN(C)Cc1ccc(-c3ccccc3)cc1)O2 | nt | nt | nt | 0 | nt | nt
Cc1ccc(S(=O)(=O)Nc2ccc3c(c2)CC(=O)N([C@H](C)CO)C[C@@H](C)[C@H](CN(C)Cc2ccc4c(c2)OCO4)O3)cc1 | nt | nt | nt | 0 | nt | nt
Cc1ccccc1N=Nc1c(C)[nH]n(C(N)=S)c1=O | -5 | 6 | -5 | 0 | -2 | 6
CC(=O)Cc1nsc(Nc2ccc(Cl)cc2)n1 | -1 | 2 | 1 | 43* | 0 | 11
C[C@@H]1CN([C@@H](C)CO)C(=O)c2cc(C#CCN(C)C)cnc2O[C@@H]1CN(C)Cc1ccc(C(=O)O)cc1 | nt | nt | nt | 0 | nt | nt
CCS(=O)(=O)Nc1ccc2c(c1)C(=O)N(C)C[C@@H](OC)[C@@H](C)CN(C)[C@@H](C)CO2 | nt | nt | nt | 0 | nt | nt
C#CCOCCOCCOCCNc1nc(N2CCN(C(=O)[C@H](CO)n3cc([C@@H](N)C(C)C)nn3)CC2)nc(N2CCN(C(=O)[C@H](CCCCN)n3cc([C@@H](N)[C@H](C)CC)nn3)CC2)n1 | 1 | nt | nt | 43* | nt | nt
COc1ccc(CN(C)C[C@@H]2OCCCC[C@H](C)Oc3ccc(NC(=O)Nc4ccc(C(F)(F)F)cc4)cc3C(=O)N([C@H](C)CO)C[C@H]2C)cc1 | nt | nt | nt | 1 | nt | nt
C[C@H]1[C@@H](c2ccccc2)Oc2ccc(Cl)cc2S(=O)(=O)N1Cc1ccc(Cl)cc1 | nt | nt | nt | 0 | nt | nt
C[C@H](O)C#Cc1cnc2c(c1)C(=O)N([C@H](C)CO)C[C@H](C)[C@@H](CN(C)CC1CCCC1)O2 | nt | nt | nt | 0 | nt | nt
O=C(Cn1ccc(C(F)(F)F)n1)NNC(=O)c1ccco1 | 293* | nt | -2 | 0 | nt | nt
O=C(O)C[C@H]1C[C@@H]2c3cc(NC(=O)Nc4ccc(F)cc4)ccc3O[C@@H]2[C@H](CO)O1 | nt | nt | nt | 0 | nt | nt
O=C(Nc1nc2ccccc2s1)c1ccc(Cl)s1 | 21* | 5 | 3 | 0 | 0 | -7
CC(C)NC(=O)N(C)C[C@@H]1Oc2ncc(-c3ccccc3F)cc2C(=O)N([C@H](C)CO)C[C@@H]1C | nt | nt | nt | 0 | nt | nt
O=C(O)c1cccc(N/N=C/c2ccc(OC(F)(F)F)cc2)c1 | -1 | -13 | 6 | 0 | -20 | 15
O=C(Cn1nnc(-c2cccs2)n1)NCc1cccs1 | -1 | 2 | 1 | 43* | -8 | -5
CCc1ccc(/C=N/NC(=O)c2c[nH]c3ccccc23)s1 | 30* | 1 | -2 | nt | -5 | -7
C/C=C/c1cnc2c(c1)C(=O)N([C@@H](C)CO)C[C@H](C)[C@H](CN(C)Cc1ccccc1)O2 | nt | nt | nt | 0 | nt | nt
COc1ccc(C(=O)Nc2cccc(C(=O)N/N=C/c3ccc(OC)cc3OC)c2)cc1 | 10 | -14 | -21 | 0 | -32 | -12
CCOc1ccc(-c2[nH]ncc2-c2ccc(OC)c(OC)c2)c(O)c1 | -1 | -3 | -4 | nt | -17 | 6
SMILES | GRIN3A LBD mod | NS3 helicase inh | ZTA DNA inh | FGF22 binding | FID counter | EBNA-1 inhibitor
C[C@@H]1CN([C@H](C)CO)C(=O)c2cc(NC(=O)NC3CCCCC3)ccc2O[C@@H](C)CCCCO[C@@H]1CN(C)CC1CCCCC1 | nt | nt | nt | 0 | nt | nt
O=S(=O)([O-])C(c1ccccc1)[n+]1ccccc1 (stereo unspecified) | 21* | nt | -1 | 0 | nt | -9
COC(=O)c1ccc2nc(Nc3nc4c(F)cc(F)cc4s3)sc2c1 | 22* | 23 | 7 | 0 | -5 | 26
CCCc1nn2c(N)c(/C=C3\C=Nc4ccccc43)c(=O)nc2s1 | 2 | 3 | 13 | 0 | -16 | 12
COCCNC(=S)N(Cc1cc2cc(C)ccc2n2nnnc12)C1CCCC1 | -7 | 13 | -8 | 43* | -3 | 0
Cc1ccc(/C=N/NC(=O)c2nnn(-c3nonc3N)c2CN(C)c2ccccc2)s1 | 18* | -2 | -2 | 0 | -25 | -2
Cc1nc(-c2ccc(F)cc2)c(CC(=O)N(C)CC(=O)Nc2ccc(Cl)c(C(F)(F)F)c2)s1 | 12* | nt | nt | 0 | nt | nt
CCOC(=O)c1ccc(Nc2nc(C)cc(C)n2)cc1 | 0 | 4 | nt | 0 | -5 | nt
C[C@@H]1CN([C@H](C)CO)C(=O)c2cc(NC(=O)Nc3ccccc3)ccc2O[C@H]1CN(C)C(=O)Nc1cccc2ccccc12 | nt | nt | nt | 0 | nt | nt
O=C(c1ccc2c(c1)OCO2)N1CC(=O)N2[C@H](CO)[C@@H](c3ccc(C#CCC4CCCC4)cc3)[C@H]2C1 | nt | nt | nt | -1 | nt | nt
CC(=O)Nc1cccc(NC(=O)CSc2ncc(C(=O)Nc3ccc(F)cc3)c(=O)n2C)c1 | 18* | nt | 2 | 0 | nt | 1
O=C(Nc1ccccc1)c1cc2n(n1)C(C(F)(F)F)CC(C1CC1)N2 (stereo unspecified) | -1 | 1 | 5 | 43* | 5 | 7
CC1(C)CC(=O)C=C(NC2CCCCCCC2)C1 | 1 | 0 | -2 | nt | -5 | 0
CN(C)CCNC(=O)c1ccc(Sc2ccc(Br)cc2)c([N+](=O)[O-])c1 | -3 | -42 | 11 | 0 | 39* | -5
Cc1cc(C(=O)N/N=C/c2ccc3ccccc3c2)n[nH]1 | -5 | 5 | nt | 0 | -13 | nt
CCC(=O)N(C)C[C@H]1Oc2cc(C3=CCCC3)ccc2S(=O)(=O)N([C@@H](C)CO)C[C@@H]1C | nt | nt | nt | 0 | nt | nt
COc1ccc(NC(=O)Nc2ccc3c(c2)C(=O)N([C@@H](C)CO)C[C@@H](C)[C@H](CN(C)Cc2ccccc2)OCCCC[C@H](C)O3)cc1 | nt | nt | nt | 0 | nt | nt
CCCn1c(C(C)Nc2nc(-c3ccc(Cl)c([N+](=O)[O-])c3)cs2)nc2ccccc21 (stereo unspecified) | 6 | -3 | 11 | 1 | -15 | 8
O=C1Nc2ccc(Br)cc2C12NNc1ccccc1O2 (stereo unspecified) | 25* | -11 | -15 | 0 | 28 | -10
